The values that follow come from ChEMBL document CHEMBL4354843, “Structure-Based Design of a Potent and Selective Covalent Inhibitor for SRC Kinase That Targets a P-Loop Cysteine” (J Med Chem, 2020).

Test [1] has as its target Mitogen-activated protein kinase kinase kinase kinase 4 (Homo sapiens) (UniProt O95819). The test can be described thus: Binding affinity to wild-type human partial length MAP4K4 (M1 to R310 residues) expressed in bacterial expression system assessed as residual binding level at 1 uM by Kinomescan method relative to control.
The target of test [2] is Myosin light chain kinase family member 4 (Homo sapiens) (UniProt Q86YV6). The test can be described thus: Binding affinity to wild-type human partial length MYLK4 (V79 to S380 residues) expressed in bacterial expression system assessed as residual binding level at 1 uM by Kinomescan method relative to control.
The target in test [3] is Transient receptor potential cation channel subfamily M member 6 (Homo sapiens) (UniProt Q9BX84). The test can be described thus: Binding affinity to wild-type human partial length TRPM6 (Q1723 to I1998 residues) expressed in mammalian expression system assessed as residual binding level at 1 uM by Kinomescan method relative to control. Put shortly: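 Active site-directed competition binding panel (KinomeScan, 468 kinases). Test compound at 1 μM. Read-out is kinase binding remaining versus DMSO control, expressed as percent of control. Scores above 35% are treated as weak binding.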

Test [4] deals with Leukocyte tyrosine kinase receptor (Homo sapiens) (UniProt P29376). The test can be described thus: Binding affinity to wild-type human partial length LTK (P422 to S744 residues) expressed in bacterial expression system assessed as residual binding level at 1 uM by Kinomescan method relative to control.
Test [5] concerns the target Mitogen-activated protein kinase 1 (Homo sapiens) (UniProt P28482). Description: Binding affinity to wild-type human full length ERK2 (M1 to S360 residues) expressed in bacterial expression system assessed as residual binding level at 1 uM by Kinomescan method relative to control. Put shortly: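 Active-site-directed KinomeScan competition binding panel covering 468 kinases, compound tested at 1 μM. Each readout is the kinase signal remaining with compound, expressed as a percentage of the DMSO control. […]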

Test [6] has as its system Phosphatidylinositol 4,5-bisphosphate 3-kinase catalytic subunit alpha isoform (Homo sapiens), P42336 [E542K]. The test can be described thus: Binding affinity to human partial length PIK3CA E542K mutant (R108 to N1068 residues) expressed in mammalian expression system assessed as residual binding level at 1 uM by Kinomescan method relative to control. A digest of the protocol: (§1)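 KinomeScan active site-directed competition binding panel (468 kinases), compound tested at 1 μM. Result expressed as remaining kinase signal versus DMSO control (percent of control).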

The target of test [7] is Mitogen-activated protein kinase kinase kinase 13 (Homo sapiens) (UniProt O43283). Description: Binding affinity to wild-type human full length LZK (M1 to W966 residues) expressed in mammalian expression system assessed as residual binding level at 1 uM by Kinomescan method relative to control. Put shortly:
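Active-site-directed competition binding panel (KinomeScan) covering 468 kinases. Test agent was screened at 1 μM. The read-out is the remaining kinase signal expressed relative to a DMSO control. Scores above 35%, taken as weak binding, were not reported.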

Test [8] concerns the target Rhodopsin kinase GRK1 (Homo sapiens) (UniProt Q15835). The test can be described thus: Binding affinity to wild-type human full length GRK1 (M1 to S563 residues) expressed in mammalian expression system assessed as residual binding level at 1 uM by Kinomescan method relative to control. Put shortly:
(§2)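 KinomeScan, an active site-directed competition binding panel of 468 kinases. The test compound was at 1 μM. The readout is remaining kinase binding as a percentage of the DMSO control. Scores above 35% were treated as weak binding and not listed.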

Test [9] concerns ALK tyrosine kinase receptor (Homo sapiens), Q9UM73 [L1196M]. Description: Binding affinity to wild-type human partial length ALK L1196M mutant (I1088 to E1409 residues) expressed in mammalian expression system assessed as residual binding level at 1 uM by Kinomescan method relative to control.
Test [10] deals with Serine/threonine-protein kinase 24 (Homo sapiens) (UniProt Q9Y6E0). The test can be described thus: Binding affinity to wild-type human partial length MST3 (A30 to S311 residues) expressed in bacterial expression system assessed as residual binding level at 1 uM by Kinomescan method relative to control.
The target of test [11] is Dual specificity mitogen-activated protein kinase kinase; MEK1/2 (Homo sapiens) (UniProt P36507+Q02750). Description: Inhibition of MEK1/2 in human HCC827 cells assessed as blocking of MEK1/2 pulldown at 1 uM in presence of TL13-68 incubated for 2 hrs by Western blot analysis. Format: cell-based. Put shortly: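 H1975 or HCC827 cells treated with 1 μM compound or DMSO for 2 h, rinsed twice in cold PBS, and lysed in M-PER with protease/phosphatase inhibitors. Lysate rocked overnight at 4 °C with 1 μM TL13-68, then streptavidin pulldown with five cold washes. Bound kinases detected by Western blot. Two independent experiments.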
On the technique in general: In western blotting, separated proteins are transferred to a membrane and probed.

Test [12] has as its target Serine/threonine-protein kinase 35 (Homo sapiens) (UniProt Q8TDR2). Description: Binding affinity to wild-type human partial length STK35 (G182 to A534 residues) expressed in bacterial expression system assessed as residual binding level at 1 uM by Kinomescan method relative to control.
Test [13] has as its target Interleukin-1 receptor-associated kinase 4 (Homo sapiens) (UniProt Q9NWZ3). The test can be described thus: Binding affinity to wild-type human partial length IRAK4 (M1 to S460 residues) expressed in mammalian expression system assessed as residual binding level at 1 uM by Kinomescan method relative to control.
In test [14] the target is Serine/threonine-protein kinase B-raf (Homo sapiens) (UniProt P15056). Description: Binding affinity to wild-type human partial length BRAF (S429 to E741 residues) expressed in mammalian expression system assessed as residual binding level at 1 uM by Kinomescan method relative to control.
The target in test [15] is Cyclin-dependent kinase-like 2 (Homo sapiens) (UniProt Q92772). The test can be described thus: Binding affinity to wild-type human partial length CDKL2 (M1 to D327 residues) expressed in bacterial expression system assessed as residual binding level at 1 uM by Kinomescan method relative to control.
Test [16] deals with MAP/microtubule affinity-regulating kinase 3 (Homo sapiens) (UniProt P27448). The test can be described thus: Binding affinity to wild-type human full length MARK3 (M1 to L729 residues) expressed in bacterial expression system assessed as residual binding level at 1 uM by Kinomescan method relative to control. Put shortly:
as §2

Test [17] has as its target Dual specificity protein kinase CLK4 (Homo sapiens) (UniProt Q9HAZ1). The test can be described thus: Binding affinity to wild-type human partial length CLK4 (R135 to K481 residues) expressed in bacterial expression system assessed as residual binding level at 1 uM by Kinomescan method relative to control.
Test [18] deals with Serine/threonine-protein kinase MRCK alpha (Homo sapiens) (UniProt Q5VT25). The test can be described thus: Binding affinity to wild-type human partial length MRCKA (L57 to V418 residues) expressed in bacterial expression system assessed as residual binding level at 1 uM by Kinomescan method relative to control.
Test [19] concerns Phosphatidylinositol 4,5-bisphosphate 3-kinase catalytic subunit alpha isoform (Homo sapiens), P42336 [E545K]. The test can be described thus: Binding affinity to human partial length PIK3CA E545K mutant (R108 to N1068 residues) expressed in mammalian expression system assessed as residual binding level at 1 uM by Kinomescan method relative to control. Put shortly:
as §1

Test [20] has as its target Mitogen-activated protein kinase 10 (Homo sapiens) (UniProt P53779). Description: Binding affinity to wild-type human partial length JNK3 (V28 to Q422 residues) expressed in mammalian expression system assessed as residual binding level at 1 uM by Kinomescan method relative to control.

Structures are written as SMILES. The source made the active and inactive calls. The calls are words filed in the database; no cut-off is given here.

Chain of Rhodopsin kinase GRK1 (Homo sapiens) (Q15835 whole entry, the tested form may be a part): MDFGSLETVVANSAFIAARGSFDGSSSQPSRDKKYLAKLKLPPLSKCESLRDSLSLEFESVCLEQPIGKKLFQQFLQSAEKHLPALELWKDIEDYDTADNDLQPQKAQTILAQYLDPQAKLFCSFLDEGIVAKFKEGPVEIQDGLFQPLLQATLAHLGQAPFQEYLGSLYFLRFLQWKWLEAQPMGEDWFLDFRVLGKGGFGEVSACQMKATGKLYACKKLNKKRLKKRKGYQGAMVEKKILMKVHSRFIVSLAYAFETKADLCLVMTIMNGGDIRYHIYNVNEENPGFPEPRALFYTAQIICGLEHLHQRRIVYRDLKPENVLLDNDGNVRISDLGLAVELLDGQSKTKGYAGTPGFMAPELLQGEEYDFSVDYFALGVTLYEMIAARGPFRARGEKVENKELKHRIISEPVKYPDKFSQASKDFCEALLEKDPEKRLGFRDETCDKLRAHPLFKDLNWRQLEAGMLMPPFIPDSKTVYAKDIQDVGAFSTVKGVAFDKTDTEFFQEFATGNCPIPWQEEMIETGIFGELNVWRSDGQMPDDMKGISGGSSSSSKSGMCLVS
Chain of Serine/threonine-protein kinase 24 (Homo sapiens) (Q9Y6E0 whole entry, looked up, the tested form may be a part): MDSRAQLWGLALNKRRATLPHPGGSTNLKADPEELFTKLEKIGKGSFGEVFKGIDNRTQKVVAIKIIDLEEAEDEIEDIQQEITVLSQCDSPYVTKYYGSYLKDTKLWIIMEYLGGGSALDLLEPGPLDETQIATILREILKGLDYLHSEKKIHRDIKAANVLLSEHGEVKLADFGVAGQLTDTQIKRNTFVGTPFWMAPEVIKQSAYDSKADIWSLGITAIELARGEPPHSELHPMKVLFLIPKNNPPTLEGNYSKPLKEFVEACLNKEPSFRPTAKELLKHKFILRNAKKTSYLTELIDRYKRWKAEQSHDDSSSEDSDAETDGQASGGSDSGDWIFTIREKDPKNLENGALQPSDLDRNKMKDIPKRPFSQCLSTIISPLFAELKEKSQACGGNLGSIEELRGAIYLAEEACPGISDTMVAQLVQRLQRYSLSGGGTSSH
Chain of Leukocyte tyrosine kinase receptor (Homo sapiens) (P29376 whole entry, the tested form may be a part): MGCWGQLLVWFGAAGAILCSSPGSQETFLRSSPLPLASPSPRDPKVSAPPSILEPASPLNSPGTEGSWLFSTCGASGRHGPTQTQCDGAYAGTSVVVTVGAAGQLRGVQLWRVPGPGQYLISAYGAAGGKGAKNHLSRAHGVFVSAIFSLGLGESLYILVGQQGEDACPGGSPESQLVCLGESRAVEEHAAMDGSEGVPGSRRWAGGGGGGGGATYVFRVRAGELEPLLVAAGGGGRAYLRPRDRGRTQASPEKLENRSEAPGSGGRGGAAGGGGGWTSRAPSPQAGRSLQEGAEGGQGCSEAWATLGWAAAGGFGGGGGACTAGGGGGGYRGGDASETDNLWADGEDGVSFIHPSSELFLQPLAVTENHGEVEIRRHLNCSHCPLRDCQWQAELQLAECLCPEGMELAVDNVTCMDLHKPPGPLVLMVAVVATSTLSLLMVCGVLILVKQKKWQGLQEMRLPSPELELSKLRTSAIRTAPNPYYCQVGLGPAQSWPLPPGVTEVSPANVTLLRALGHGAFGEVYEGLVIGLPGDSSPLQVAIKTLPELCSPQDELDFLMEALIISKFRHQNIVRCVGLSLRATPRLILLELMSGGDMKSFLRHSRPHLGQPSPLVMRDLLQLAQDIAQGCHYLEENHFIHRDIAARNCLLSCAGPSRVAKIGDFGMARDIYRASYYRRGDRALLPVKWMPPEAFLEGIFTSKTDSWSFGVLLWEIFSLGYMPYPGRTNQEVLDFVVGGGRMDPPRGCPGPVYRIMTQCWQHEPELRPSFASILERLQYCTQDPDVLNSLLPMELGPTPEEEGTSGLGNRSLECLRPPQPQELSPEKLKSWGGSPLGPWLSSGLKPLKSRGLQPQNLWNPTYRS
Chain of Cyclin-dependent kinase-like 2 (Homo sapiens) (Q92772 whole entry, the tested form may be a part): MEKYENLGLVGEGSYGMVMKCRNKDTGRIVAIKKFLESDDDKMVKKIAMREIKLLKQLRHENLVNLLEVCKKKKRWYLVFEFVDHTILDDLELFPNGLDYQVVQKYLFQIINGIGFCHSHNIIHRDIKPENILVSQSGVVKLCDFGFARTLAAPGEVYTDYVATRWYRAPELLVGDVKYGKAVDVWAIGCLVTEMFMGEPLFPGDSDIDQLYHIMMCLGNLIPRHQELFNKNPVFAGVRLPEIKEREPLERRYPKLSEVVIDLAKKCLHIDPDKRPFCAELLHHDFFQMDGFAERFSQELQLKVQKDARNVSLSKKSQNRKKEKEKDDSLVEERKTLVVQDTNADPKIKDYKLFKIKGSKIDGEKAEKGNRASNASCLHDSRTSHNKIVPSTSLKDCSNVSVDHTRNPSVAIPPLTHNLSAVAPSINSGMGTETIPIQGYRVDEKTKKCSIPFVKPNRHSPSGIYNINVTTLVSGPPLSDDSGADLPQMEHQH
Chain of MAP/microtubule affinity-regulating kinase 3 (Homo sapiens) (P27448 whole entry, looked up, the tested form may be a part): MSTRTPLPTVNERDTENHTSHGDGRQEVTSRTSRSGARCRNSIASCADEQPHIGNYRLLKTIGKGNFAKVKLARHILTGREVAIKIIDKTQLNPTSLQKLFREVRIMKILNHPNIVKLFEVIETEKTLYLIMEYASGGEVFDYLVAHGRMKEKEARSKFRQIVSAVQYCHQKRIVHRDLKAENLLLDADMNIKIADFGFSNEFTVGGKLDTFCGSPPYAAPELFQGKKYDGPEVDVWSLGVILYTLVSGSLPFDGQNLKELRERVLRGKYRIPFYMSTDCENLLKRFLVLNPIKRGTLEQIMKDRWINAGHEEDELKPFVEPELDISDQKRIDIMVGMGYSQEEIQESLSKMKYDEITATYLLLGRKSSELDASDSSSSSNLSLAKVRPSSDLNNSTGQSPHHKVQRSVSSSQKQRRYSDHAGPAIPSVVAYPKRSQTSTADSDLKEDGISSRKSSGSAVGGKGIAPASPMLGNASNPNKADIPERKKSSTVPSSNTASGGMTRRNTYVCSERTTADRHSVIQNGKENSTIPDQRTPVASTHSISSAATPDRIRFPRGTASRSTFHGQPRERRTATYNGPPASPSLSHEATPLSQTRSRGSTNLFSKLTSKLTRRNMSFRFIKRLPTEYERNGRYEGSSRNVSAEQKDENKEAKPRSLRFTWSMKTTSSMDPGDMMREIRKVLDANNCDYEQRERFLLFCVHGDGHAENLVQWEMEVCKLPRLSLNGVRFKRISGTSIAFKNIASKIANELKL
Chain of Mitogen-activated protein kinase kinase kinase kinase 4 (Homo sapiens) (O95819 2-1239 limits assumed): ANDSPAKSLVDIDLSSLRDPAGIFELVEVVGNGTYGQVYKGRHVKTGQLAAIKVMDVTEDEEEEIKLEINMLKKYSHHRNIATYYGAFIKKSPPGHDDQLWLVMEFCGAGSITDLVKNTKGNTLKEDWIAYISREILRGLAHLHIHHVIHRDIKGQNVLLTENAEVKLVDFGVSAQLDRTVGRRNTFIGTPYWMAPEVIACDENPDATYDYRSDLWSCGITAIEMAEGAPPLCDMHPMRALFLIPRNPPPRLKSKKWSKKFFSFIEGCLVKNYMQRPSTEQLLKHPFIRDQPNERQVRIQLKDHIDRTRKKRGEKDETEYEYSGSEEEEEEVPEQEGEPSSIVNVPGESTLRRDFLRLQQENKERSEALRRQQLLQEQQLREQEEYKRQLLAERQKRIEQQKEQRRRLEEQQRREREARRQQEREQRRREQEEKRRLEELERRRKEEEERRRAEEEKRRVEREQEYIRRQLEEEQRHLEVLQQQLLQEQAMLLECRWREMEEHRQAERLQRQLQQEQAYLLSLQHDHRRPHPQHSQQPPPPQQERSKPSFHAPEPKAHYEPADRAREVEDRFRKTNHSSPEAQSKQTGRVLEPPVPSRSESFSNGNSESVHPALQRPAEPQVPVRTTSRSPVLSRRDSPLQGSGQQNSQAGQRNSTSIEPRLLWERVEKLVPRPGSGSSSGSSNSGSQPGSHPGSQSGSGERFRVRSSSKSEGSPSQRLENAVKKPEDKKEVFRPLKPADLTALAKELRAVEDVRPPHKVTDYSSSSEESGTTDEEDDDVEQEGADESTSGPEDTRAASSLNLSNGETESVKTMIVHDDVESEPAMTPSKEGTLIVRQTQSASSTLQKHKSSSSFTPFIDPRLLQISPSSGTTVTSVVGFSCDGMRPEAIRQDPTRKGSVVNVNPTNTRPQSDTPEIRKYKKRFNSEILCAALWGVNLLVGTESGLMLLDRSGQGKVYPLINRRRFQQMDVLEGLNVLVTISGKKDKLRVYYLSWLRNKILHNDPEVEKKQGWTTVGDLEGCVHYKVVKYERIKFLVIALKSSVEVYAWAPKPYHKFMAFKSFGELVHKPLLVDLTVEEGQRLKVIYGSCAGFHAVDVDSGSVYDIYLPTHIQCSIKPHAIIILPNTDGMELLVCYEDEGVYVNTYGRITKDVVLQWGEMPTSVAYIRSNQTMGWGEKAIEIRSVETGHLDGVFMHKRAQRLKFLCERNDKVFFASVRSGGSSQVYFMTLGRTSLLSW
Chain of Myosin light chain kinase family member 4 (Homo sapiens) (Q86YV6 whole entry, the tested form may be a part): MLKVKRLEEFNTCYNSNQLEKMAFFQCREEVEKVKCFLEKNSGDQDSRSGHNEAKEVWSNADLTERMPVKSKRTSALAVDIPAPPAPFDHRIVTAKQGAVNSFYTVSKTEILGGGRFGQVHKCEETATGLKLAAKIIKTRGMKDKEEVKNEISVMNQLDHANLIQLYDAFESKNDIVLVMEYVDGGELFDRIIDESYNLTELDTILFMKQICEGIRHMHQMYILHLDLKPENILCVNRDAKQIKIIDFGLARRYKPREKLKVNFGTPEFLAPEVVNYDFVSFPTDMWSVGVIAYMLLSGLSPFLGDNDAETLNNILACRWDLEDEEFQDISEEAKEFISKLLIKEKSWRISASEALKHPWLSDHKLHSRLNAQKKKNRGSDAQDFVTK

With `C=CC(=O)Nc1ccccc1Nc1nc(Nc2ccc(N3CCN(C)CC3)cc2)ncc1C(=O)Nc1c(C)cccc1Cl`, the Activity in [1] is 100%; in test [2], 100%; in [3], 81%; in [4] it was 100%; in test [5], 100%; in test [6], 100%. The Activity in test [7] was 91%; in test [8], 69%; in [9] it was 90%; in test [10] it was 100%; in test [12], 100%; in test [13], 100%. The Activity in [14] was 100%; in test [15], 100%; in test [16], 90%; in test [17], 100%; in test [18], 100%; in test [19] it was 79%. Also, in test [20], the Activity is 100%. In addition, in [11], the inhibition entry is “inactive”.
